{"data": "Experimental data collected from several papers", "target": "BDNF/NT-3 growth factors receptor (NTRK2, Homo sapiens, UniProt Q16620)", "note": "Compare with care: the assays were run in different laboratories."}
{"SMILES": "O=C(Nc1ccc(Cl)cc1)Nc1cccc(C(=O)Nc2ccc3[nH]ncc3c2)c1", "effect on": "enzyme activity", "action": "inhibitor", "technique": "FRET", "tested at": "1 µM", "inhibition [%]": 18.8}
{"SMILES": "CNC(=O)c1cc2c(Oc3ccc(NC(=O)C4(C(=O)Nc5ccc(F)cc5)CC4)cc3)ccnc2cc1OC", "effect on": "enzyme activity", "action": "inhibitor", "technique": "radiometric", "tested at": "1 µM", "inhibition [%]": 100}
{"SMILES": "CCCS(=O)(=O)Nc1ccc(F)c(C(=O)c2c[nH]c3ncc(-c4ccc(Cl)cc4)cc23)c1F", "effect on": "enzyme activity", "action": "inhibitor", "tested at": "1 µM", "inhibition [%]": "< 10"}
{"SMILES": "CC/C(=N\\NC(=O)NCc1cccc(O)c1)c1ccc(O)c(C)c1O", "effect on": "enzyme activity", "action": "inhibitor", "tested at": "0.1 µM", "inhibition [%]": 2.2}
{"SMILES": "CNC(=O)c1cc(Oc2ccc(NC(=O)Nc3ccc(Cl)c(C(F)(F)F)c3)cc2)ccn1", "effect on": "cell-free assay", "tested at": "0.3 µM", "inhibition [%]": 14}
{"SMILES": "O=C(Nc1cccc(Cl)c1)Nc1cccc(C(=O)Nc2ccc3[nH]ncc3c2)c1", "effect on": "enzyme activity", "action": "inhibitor", "technique": "FRET", "tested at": "1 µM", "inhibition [%]": 20.2}
{"SMILES": "COc1cc2ncnc(Nc3ccc(Oc4ccccc4)c(C)c3C)c2cc1OC", "effect on": "enzyme activity", "action": "inhibitor", "tested at": "1 µM", "inhibition [%]": -3}
{"SMILES": "O=C(Nc1ccc(OC(F)(F)F)cc1)Nc1cccc(C(=O)Nc2ccc3[nH]ncc3c2)c1", "effect on": "enzyme activity", "action": "inhibitor", "technique": "FRET", "tested at": "1 µM", "inhibition [%]": 14.5}
{"SMILES": "COc1cc2ncnc(Nc3ccc(Oc4ccccc4)cc3C)c2cc1OC", "effect on": "enzyme activity", "action": "inhibitor", "tested at": "1 µM", "inhibition [%]": 11}
{"SMILES": "CN1CC(Oc2cnc(C#N)cc2-c2ccn3nc(NC(=O)C4CC4)cc3c2)C1", "effect on": "enzyme activity", "action": "inhibitor", "tested at": "1 µM", "inhibition [%]": 4}
